Experimental data: ChEMBL document CHEMBL3865819, “Myrsinane, Premyrsinane, and Cyclomyrsinane Diterpenes from Euphorbia falcata as Potassium Ion Channel Inhibitors with Selective G Protein-Activated Inwardly Rectifying Ion Channel (GIRK) Blocking Effects” (J Nat Prod, 2016)

Assays:
Format in all cases: cell-based
[1] = molecular target: T1, hERG (KCNH2) (Homo sapiens, UniProt Q12809); test: Inhibition of human ERG expressed in HEK293 cells assessed as decrease in channel current at 10 uM after 3 mins at -80 mV holding potential by automated patch-clamp electrophysiology assay; conditions: HEK293 cells that express hERG
T1 sequence (Q12809 whole entry): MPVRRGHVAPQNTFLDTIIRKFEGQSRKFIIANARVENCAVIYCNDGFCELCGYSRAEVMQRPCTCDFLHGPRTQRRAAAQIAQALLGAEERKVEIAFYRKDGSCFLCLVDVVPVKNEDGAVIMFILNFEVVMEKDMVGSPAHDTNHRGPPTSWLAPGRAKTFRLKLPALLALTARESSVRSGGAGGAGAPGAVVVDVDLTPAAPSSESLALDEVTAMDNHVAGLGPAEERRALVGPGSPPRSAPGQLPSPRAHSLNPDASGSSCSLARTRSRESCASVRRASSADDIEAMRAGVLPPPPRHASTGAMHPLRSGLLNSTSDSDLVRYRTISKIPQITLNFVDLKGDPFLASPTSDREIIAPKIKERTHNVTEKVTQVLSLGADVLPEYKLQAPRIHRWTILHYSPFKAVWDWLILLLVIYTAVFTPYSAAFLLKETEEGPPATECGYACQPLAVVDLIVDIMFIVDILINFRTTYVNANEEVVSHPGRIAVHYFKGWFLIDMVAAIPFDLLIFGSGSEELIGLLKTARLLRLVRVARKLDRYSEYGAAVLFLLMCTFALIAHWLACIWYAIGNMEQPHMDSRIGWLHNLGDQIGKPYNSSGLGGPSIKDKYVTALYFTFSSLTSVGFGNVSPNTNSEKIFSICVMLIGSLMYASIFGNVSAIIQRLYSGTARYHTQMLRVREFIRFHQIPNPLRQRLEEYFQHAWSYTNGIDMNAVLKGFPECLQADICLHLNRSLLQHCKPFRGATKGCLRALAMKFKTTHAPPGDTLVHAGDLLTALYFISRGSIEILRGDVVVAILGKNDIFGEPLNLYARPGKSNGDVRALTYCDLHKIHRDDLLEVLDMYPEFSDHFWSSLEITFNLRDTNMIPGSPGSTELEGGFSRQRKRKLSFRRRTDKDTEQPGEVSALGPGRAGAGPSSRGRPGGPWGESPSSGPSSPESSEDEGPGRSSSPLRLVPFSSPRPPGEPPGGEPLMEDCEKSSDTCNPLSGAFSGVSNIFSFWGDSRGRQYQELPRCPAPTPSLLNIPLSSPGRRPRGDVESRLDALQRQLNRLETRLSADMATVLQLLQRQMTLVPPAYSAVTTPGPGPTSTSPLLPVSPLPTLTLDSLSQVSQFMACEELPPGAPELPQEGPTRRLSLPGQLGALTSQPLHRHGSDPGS
Method in brief: (§1)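 HEK-293 cells stably transfected with hERG (Kv11.1), whole-cell automated planar patch clamp. External solution 4 mM KCl, pH 7.4; internal KCl/KF/EGTA, pH 7.2. Protocol: 100 ms −40 mV reference step, 3 s at 20 mV, then 1 s at −40 mV for the outward tail current. After control, 3, 10, 30 μM cumulative, ~3 min each; amitriptyline 10 μM reference, then wash-out; two or three cells; DMSO ≤0.3% final.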

[2] = molecular target: T2, Kir3.1/Kir3.4 (Homo sapiens) (UniProt P48549+P48544); test: Inhibition of GTPgammaS-induced activation of GIRK1/4 (unknown origin) expressed in HEK293 cells assessed as decrease in channel current at 1 uM after 2 mins at -40 mV holding potential by automated patch-clamp electrophysiology assay
Method in brief: (§2)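 Whole-cell automated planar patch clamp on HEK-293 cells stably expressing GIRK1/4 (Kir3.1/3.4). Internal solution carries 0.9 mM GTPγS to activate channels; bath switched from 4 mM K+ to high-K+ (25 mM KCl) external, pH 7.4. Step to 60 mV, ramp to −140 mV, 100 ms at −140 mV, ~0.1 Hz; inward current read at −140 mV. After 3 min control, 1 then 10 μM for ~2 min each; K+-free solution baseline; two to three cells.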

[3] = molecular target: T1, hERG (KCNH2); test: Inhibition of human ERG expressed in HEK293 cells assessed as decrease in channel current at 30 uM after 3 mins at -80 mV holding potential by automated patch-clamp electrophysiology assay; conditions: HEK293 cells that express hERG; method in brief: as §1
[4] = molecular target: T3, Kir3.1/Kir3.4 (Homo sapiens, UniProt P48544+P48549); test: Inhibition of GTPgammaS-induced activation of GIRK1/4 (unknown origin) expressed in HEK293 cells assessed as decrease in channel current after 2 mins at -40 mV holding potential by automated patch-clamp electrophysiology assay
T3 sequence (P48549 whole entry): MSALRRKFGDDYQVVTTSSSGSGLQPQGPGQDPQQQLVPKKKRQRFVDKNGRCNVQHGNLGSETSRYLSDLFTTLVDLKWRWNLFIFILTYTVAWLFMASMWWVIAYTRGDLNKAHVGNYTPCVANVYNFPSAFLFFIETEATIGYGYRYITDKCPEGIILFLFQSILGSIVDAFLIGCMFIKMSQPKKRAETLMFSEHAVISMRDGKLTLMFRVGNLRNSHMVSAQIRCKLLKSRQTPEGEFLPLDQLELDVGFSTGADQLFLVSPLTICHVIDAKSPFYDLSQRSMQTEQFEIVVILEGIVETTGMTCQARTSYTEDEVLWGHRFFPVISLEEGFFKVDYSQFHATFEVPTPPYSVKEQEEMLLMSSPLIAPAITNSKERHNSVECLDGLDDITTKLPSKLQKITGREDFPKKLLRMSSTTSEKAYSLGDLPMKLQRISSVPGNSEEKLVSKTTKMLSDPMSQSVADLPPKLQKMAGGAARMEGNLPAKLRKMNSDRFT
T3 sequence (P48544 whole entry): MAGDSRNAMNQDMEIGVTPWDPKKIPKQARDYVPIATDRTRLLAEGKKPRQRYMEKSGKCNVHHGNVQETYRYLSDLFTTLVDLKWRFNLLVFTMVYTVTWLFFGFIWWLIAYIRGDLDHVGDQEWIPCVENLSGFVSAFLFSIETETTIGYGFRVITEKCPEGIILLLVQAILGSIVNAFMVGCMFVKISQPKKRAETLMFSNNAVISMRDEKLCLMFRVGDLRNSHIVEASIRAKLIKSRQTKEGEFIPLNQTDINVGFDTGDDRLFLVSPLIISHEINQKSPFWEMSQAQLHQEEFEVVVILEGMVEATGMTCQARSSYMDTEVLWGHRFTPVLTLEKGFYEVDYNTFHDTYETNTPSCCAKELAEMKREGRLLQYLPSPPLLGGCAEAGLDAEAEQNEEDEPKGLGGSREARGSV
Method in brief: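 HEK-293 cells stably expressing Kir3.1/3.4, grown in MEM with 10% FBS and zeocin, trypsinised and resuspended serum-free. Whole-cell automated planar patch clamp. Internal solution contained 0.9 mM GTPγS. Recordings began in normal external solution (4 mM K+), then switched to high-K+ external solution (25 mM KCl, pH 7.4). Each cycle: step to 60 mV for 100 ms, 500 ms ramp to −140 mV, hold at −140 mV for 100 ms, about 0.1 Hz. Inward current taken from the −140 mV segment. After a 3 min control period, compound was added in rising concentrations, about 2 min each: 1 and 10 μM for screening on 2–3 cells, or 1, 3, 10 and 30 μM on at least 5 cells for IC50. Final DMSO was 0.3% or less. Current in K+-free solution served as baseline. 1 μM propafenone was the reference.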

[5] = molecular target: T2, Kir3.1/Kir3.4 (Homo sapiens); test: Inhibition of GTPgammaS-induced activation of GIRK1/4 (unknown origin) expressed in HEK293 cells assessed as decrease in channel current at 10 uM after 2 mins at -40 mV holding potential by automated patch-clamp electrophysiology assay; method in brief: as §2
[6] = molecular target: T1, hERG (KCNH2); test: Inhibition of human ERG expressed in HEK293 cells assessed as decrease in channel current at 3 uM after 3 mins at -80 mV holding potential by automated patch-clamp electrophysiology assay; conditions: HEK293 cells that express hERG; method in brief: as §1

Structure (SMILES) | inhibition at 0.05 h, 10 µM [1] | inhibition [2] | inhibition at 0.05 h, 30 µM [3] | IC50 [4] | inhibition [5] | inhibition at 0.05 h, 3 µM [6]
CC(=O)O[C@@H]1[C@H]2[C@@H](OC(=O)C(C)C)[C@@H](C)C[C@]2(OC(C)=O)[C@@H](OC(C)=O)[C@]2(C)OC[C@]13C(=O)[C@H](OC(C)=O)[C@@H]1C[C@](C)(OC(C)=O)[C@@H]1[C@@H]23 | 16% | 28% | 23% | 9.7 µM | 61% | 8%
CCC(=O)O[C@@H]1[C@@H]2[C@@H](OC(C)=O)[C@@]34CO[C@@](C)([C@H](OC(C)=O)[C@@]2(OC(C)=O)C[C@@H]1C)[C@@H]3[C@@H](C(C)(C)OC(C)=O)C=CC4=O | 13% | 24% | 18% | 6.7 µM | 62% | 5%
CC(=O)O[C@@H]1[C@H]2[C@@H](OC(=O)c3ccccc3)[C@@H](C)C[C@]2(OC(C)=O)[C@@H](OC(C)=O)[C@]2(C)OC[C@]13C(=O)C=C[C@H](C(C)(C)OC(C)=O)[C@@H]23 | 20% | 43% | 39% | 2.5 µM | 83% | 9%
CCC(C)C(=O)O[C@H]1C(=O)[C@@]23CO[C@@](C)([C@H](OC(C)=O)[C@@]4(OC(C)=O)C[C@H](C)[C@H](OC(=O)c5cccnc5)[C@@H]4[C@H]2OC(C)=O)[C@@H]3[C@@H]2[C@H]1C[C@]2(C)OC(C)=O (stereo not given in full) | 14% | 31% | 25% | 4.9 µM | 72% | 4%
CC(=O)O[C@@H]1[C@H]2[C@@H](OC(=O)C(C)C)[C@@H](C)C[C@]2(OC(C)=O)[C@@H](OC(C)=O)[C@]2(C)OC[C@]13C(=O)C=C[C@H](C(C)(C)OC(C)=O)[C@@H]23 [EUPHORBIAPROLIFERIN C] | 4% | 34% | 16% | 4.7 µM | 69% | 0%
